In ChEMBL document CHEMBL5058577, “EUbOPEN Chemogenomics Library 2 (Multiplex)” (2022):

System: U2OS
Test: Multiplex assay against U2OS
Type: toxicity, cell-based
Details: human
Summary of the method: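 Per cents of healthy-nucleus cells form the tubulin, mitochondrial-mass and membrane-permeability phenotype values. Live cells were stained at seeding with Hoechst33342, BioTracker Green Microtubule Cytoskeleton Dye, MitoTracker Red and Annexin V Alexa Fluor 680. After compound addition they were imaged on a CQ1 microscope at 37°C and 5% CO2, and CellPathfinder machine-learning gating split them into Hoechst high-intensity objects or normal cells, normal cells into healthy, pyknosed or fragmented nuclei, and pyknosed cells into mitotic or apoptotic.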

[1] = 12 h, 1 µM, compound concentration 1 uM, replicate 1
[2] = 12 h, 1 µM, compound concentration 1 uM, replicate 2
[3] = 12 h, 10 µM, compound concentration 10 uM, replicate 1
[4] = 12 h, 10 µM, compound concentration 10 uM, replicate 2
[5] = 24 h, 1 µM, compound concentration 1 uM, replicate 1
[6] = 24 h, 1 µM, compound concentration 1 uM, replicate 2
[7] = 24 h, 10 µM, compound concentration 10 uM, replicate 1
[8] = 24 h, 10 µM, compound concentration 10 uM, replicate 2
[9] = 48 h, 1 µM, compound concentration 1 uM, replicate 1
[10] = 48 h, 1 µM, compound concentration 1 uM, replicate 2
[11] = 48 h, 10 µM, compound concentration 10 uM, replicate 1
[12] = 48 h, 10 µM, compound concentration 10 uM, replicate 2

With `Cc1c(CC(=O)O)c2cccnc2n1Cc1ccc(S(C)(=O)=O)cc1C(F)(F)F` [FEVIPIPRANT] the “Population Apoptotic (%)” value [1] was 80%, the “Population Fragmented Nuclei (%)” value [1] was 25% and the “Population Healthy Nuclei (%)” value [1] was 64%. The “Population Hoechst High Intensity Objects (%)” value [1] was 1%, the “Population Membrane Permeable-Phenotype (%)” value [1] was 2% and the “Population Mitochondria Different-Phenotype (%)” value [1] was 2%. For the same molecule, the “Population Mitotic Cells (%)” value [1] was 19%, the “Population Normal (%)” value [1] was 98% and the “Population Pyknosed Nuclei (%)” value [1] was 9%. The “Population Tubulin-Different-Phenotype (%)” value [1] was 0%, the “Total Cell Count” value [1] was 224 and the “Population Apoptotic (%)” value [2] was 50%. For the same molecule, the “Population Fragmented Nuclei (%)” value [2] was 22%, the “Population Healthy Nuclei (%)” value [2] was 72% and the “Population Membrane Permeable-Phenotype (%)” value [2] was 8%. The “Population Mitochondria Different-Phenotype (%)” value [2] was 1%, the “Population Mitotic Cells (%)” value [2] was 50% and the “Population Pyknosed Nuclei (%)” value [2] was 5%. The “Population Tubulin-Different-Phenotype (%)” value [2] was 9%, the “Total Cell Count” value [2] was 118 and the “Population Apoptotic (%)” value [3] was 90%. The “Population Fragmented Nuclei (%)” value [3] was 27%, the “Population Healthy Nuclei (%)” value [3] was 65% and the “Population Hoechst High Intensity Objects (%)” value [3] was 2%. The “Population Membrane Permeable-Phenotype (%)” value [3] was 3%, the “Population Mitochondria Different-Phenotype (%)” value [3] was 0% and the “Population Mitotic Cells (%)” value [3] was 9%. The “Population Normal (%)” value [3] was 97%, the “Population Pyknosed Nuclei (%)” value [3] was 7% and the “Population Tubulin-Different-Phenotype (%)” value [3] was 1%. The “Total Cell Count” value [3] was 287, the “Population Apoptotic (%)” value [4] was 100% and the “Population Fragmented Nuclei (%)” value [4] was 22%. For the same molecule, the “Population Healthy Nuclei (%)” value [4] was 73%, the “Population Hoechst High Intensity Objects (%)” value [4] was 0% and the “Population Membrane Permeable-Phenotype (%)” value [4] was 8%. The “Population Mitochondria Different-Phenotype (%)” value [4] was 3%, the “Population Mitotic Cells (%)” value [4] was 0% and the “Population Normal (%)” value [4] was 99%. The “Population Pyknosed Nuclei (%)” value [4] was 3%, the “Population Tubulin-Different-Phenotype (%)” value [4] was 4% and the “Total Cell Count” value [4] was 116. For the same molecule, the “Population Apoptotic (%)” value [5] was 80%, the “Population Fragmented Nuclei (%)” value [5] was 20% and the “Population Healthy Nuclei (%)” value [5] was 71%. For the same molecule, the “Population Hoechst High Intensity Objects (%)” value [5] was 2%, the “Population Membrane Permeable-Phenotype (%)” value [5] was 1% and the “Population Mitochondria Different-Phenotype (%)” value [5] was 3%. The “Population Mitotic Cells (%)” value [5] was 20%, the “Population Normal (%)” value [5] was 97% and the “Population Pyknosed Nuclei (%)” value [5] was 8%. The “Population Tubulin-Different-Phenotype (%)” value [5] was 1%, the “Total Cell Count” value [5] was 256 and the “Population Apoptotic (%)” value [6] was 66%. For the same molecule, the “Population Fragmented Nuclei (%)” value [6] was 17%, the “Population Healthy Nuclei (%)” value [6] was 74% and the “Population Hoechst High Intensity Objects (%)” value [6] was 0%. For the same molecule, the “Population Membrane Permeable-Phenotype (%)” value [6] was 9%, the “Population Mitochondria Different-Phenotype (%)” value [6] was 0% and the “Population Mitotic Cells (%)” value [6] was 33%. For the same molecule, the “Population Normal (%)” value [6] was 100%, the “Population Tubulin-Different-Phenotype (%)” value [6] was 10% and the “Total Cell Count” value [6] was 145. For the same molecule, the “Population Apoptotic (%)” value [7] was 96%, the “Population Fragmented Nuclei (%)” value [7] was 20% and the “Population Healthy Nuclei (%)” value [7] was 70%. The “Population Hoechst High Intensity Objects (%)” value [7] was 0%, the “Population Membrane Permeable-Phenotype (%)” value [7] was 5% and the “Population Mitochondria Different-Phenotype (%)” value [7] was 3%. The “Population Mitotic Cells (%)” value [7] was 3%, the “Population Normal (%)” value [7] was 99% and the “Population Pyknosed Nuclei (%)” value [7] was 8%. For the same molecule, the “Population Tubulin-Different-Phenotype (%)” value [7] was 3%, the “Total Cell Count” value [7] was 326 and the “Population Apoptotic (%)” value [8] was 100%. For the same molecule, the “Population Fragmented Nuclei (%)” value [8] was 12%, the “Population Healthy Nuclei (%)” value [8] was 78% and the “Population Hoechst High Intensity Objects (%)” value [8] was 1%. For the same molecule, the “Population Membrane Permeable-Phenotype (%)” value [8] was 8%, the “Population Mitochondria Different-Phenotype (%)” value [8] was 2% and the “Population Mitotic Cells (%)” value [8] was 0%. The “Population Normal (%)” value [8] was 98%, the “Total Cell Count” value [8] was 119 and the “Population Apoptotic (%)” value [9] was 65%. For the same molecule, the “Population Fragmented Nuclei (%)” value [9] was 18%, the “Population Healthy Nuclei (%)” value [9] was 71% and the “Population Hoechst High Intensity Objects (%)” value [9] was 2%. The “Population Membrane Permeable-Phenotype (%)” value [9] was 4%, the “Population Mitochondria Different-Phenotype (%)” value [9] was 3% and the “Population Mitotic Cells (%)” value [9] was 34%. For the same molecule, the “Population Normal (%)” value [9] was 97%, the “Population Pyknosed Nuclei (%)” value [9] was 10% and the “Population Tubulin-Different-Phenotype (%)” value [9] was 2%. For the same molecule, the “Total Cell Count” value [9] was 379, the “Population Apoptotic (%)” value [10] was 90% and the “Population Fragmented Nuclei (%)” value [10] was 20%. The “Population Healthy Nuclei (%)” value [10] was 67%, the “Population Membrane Permeable-Phenotype (%)” value [10] was 8% and the “Population Mitochondria Different-Phenotype (%)” value [10] was 5%. For the same molecule, the “Population Mitotic Cells (%)” value [10] was 9%, the “Population Pyknosed Nuclei (%)” value [10] was 12% and the “Population Tubulin-Different-Phenotype (%)” value [10] was 9%. For the same molecule, the “Total Cell Count” value [10] was 187, the “Population Apoptotic (%)” value [11] was 91% and the “Population Fragmented Nuclei (%)” value [11] was 17%. The “Population Healthy Nuclei (%)” value [11] was 73%, the “Population Hoechst High Intensity Objects (%)” value [11] was 1% and the “Population Membrane Permeable-Phenotype (%)” value [11] was 4%. The “Population Mitochondria Different-Phenotype (%)” value [11] was 3%, the “Population Mitotic Cells (%)” value [11] was 8% and the “Population Normal (%)” value [11] was 98%. The “Population Pyknosed Nuclei (%)” value [11] was 8%, the “Population Tubulin-Different-Phenotype (%)” value [11] was 3% and the “Total Cell Count” value [11] was 408. For the same molecule, the “Population Apoptotic (%)” value [12] was 100%, the “Population Fragmented Nuclei (%)” value [12] was 15% and the “Population Healthy Nuclei (%)” value [12] was 76%. For the same molecule, the “Population Hoechst High Intensity Objects (%)” value [12] was 3%, the “Population Membrane Permeable-Phenotype (%)” value [12] was 5% and the “Population Mitochondria Different-Phenotype (%)” value [12] was 1%. For the same molecule, the “Population Mitotic Cells (%)” value [12] was 0%, the “Population Normal (%)” value [12] was 96% and the “Total Cell Count” value [12] was 158.
